From ChEMBL document CHEMBL1156595, “Studies on the antifungal properties of N-thiolated beta-lactams” (2008)
In brackets after ≈: the same amount, converted by molar mass. Activity calls are given as the source filed them. No cut-off for these calls is given here.

Tests used:
Candida parapsilosis [1] = assay: Antifungal activity against Candida parapsilosis ATCC 22019 after 48 hrs by NCCLS M27-A2 method; assay type: functional; conditions: Lodderomyces parapsilosis, ATCC 22019, 48 h
Method in brief: (§1)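 Broth dilution in yeast nitrogen broth. Lactam from a 1 mg/mL DMSO stock was serially diluted down to 0.125 ug/mL. Each tube got 1 uL of a 10^6 CFU/mL inoculum in sterile NaCl. Incubation was 24 or 48 h at 26°C or 37°C depending on strain. Growth was read by optical density. MIC was the lowest concentration inhibiting all growth, averaged over triplicates.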

Candida parapsilosis [2] = assay: Antifungal activity against Candida parapsilosis ATCC 22019 after 24 hrs by NCCLS M27-A2 method; assay type: functional; conditions: Lodderomyces parapsilosis, ATCC 22019, 24 h; method in brief: as §1
Candida albicans [3] = assay: Antifungal activity against Candida albicans ATCC 2091 after 24 hrs by NCCLS M27-A2 method; assay type: functional; conditions: ATCC 2091, 24 h; method in brief: as §1
Kluyveromyces marxianus [4] = assay: Antifungal activity against Candida kefyr ATCC 20409 assessed as growth inhibition zone at 50 ug after 24 hrs by Kirby-Bauer agar diffusion assay; assay type: functional; conditions: ATCC 20409, 24 h, read-out: IZ
Method in brief: (§2)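 Disk diffusion on yeast nitrogen base agar, swabbed with a McFarland 0.5 suspension in saline. 6 mm cellulose disks carried 10 µL of a 5 mg/mL CH2Cl2 stock (50 ug per disk), air-dried, three disks per plate. Plates were sealed and incubated 24 h at 37°C. Cleared inhibition zones were measured and averaged over triplicates.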

Nakaseomyces glabratus [5] = assay: Antifungal activity against Candida glabrata ATCC 15126 after 48 hrs by NCCLS M27-A2 method; assay type: functional; conditions: ATCC 15126, 48 h; method in brief: as §1
Cyberlindnera jadinii [6] = assay: Antifungal activity against Candida utilis ATCC 29950 after 48 hrs by NCCLS M27-A2 method; assay type: functional; conditions: Williopsis jadinii, ATCC 29950, 48 h; method in brief: as §1
Kluyveromyces marxianus [7] = assay: Antifungal activity against Candida kefyr ATCC 20409 after 48 hrs by NCCLS M27-A2 method; assay type: functional; conditions: ATCC 20409, 48 h; method in brief: as §1
Cyberlindnera jadinii [8] = assay: Antifungal activity against Candida utilis ATCC 29950 after 24 hrs by NCCLS M27-A2 method; assay type: functional; conditions: Williopsis jadinii, ATCC 29950, 24 h; method in brief: as §1
Saccharomyces cerevisiae = assay: Antifungal activity against Saccharomyces cerevisiae in YM agar by agar dilution method; assay type: functional
Method in brief: (§3)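 Agar dilution MIC, run per NCCLS guidance. Medium was potato dextrose agar for A. niger and YM agar for S. cerevisiae.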

Clavispora lusitaniae [9] = assay: Antifungal activity against Candida lusitaniae ATCC 34449 assessed as growth inhibition zone at 50 ug after 24 by Kirby-Bauer agar diffusion assay; assay type: functional; conditions: read-out: IZ; method in brief: as §2
Candida tropicalis [10] = assay: Antifungal activity against Candida tropicalis clinical isolate after 48 hrs by NCCLS M27-A2 method; assay type: functional; method in brief: as §1
Candida parapsilosis [11] = assay: Antifungal activity against Candida parapsilosis ATCC 22019 assessed as growth inhibition zone at 50 ug after 24 hrs by Kirby-Bauer agar diffusion assay; assay type: functional; conditions: Lodderomyces parapsilosis, ATCC 22019, 24 h; read-out: IZ; method in brief: as §2
Clavispora lusitaniae [12] = assay: Antifungal activity against Candida lusitaniae ATCC 34449 after 24 hrs by NCCLS M27-A2 method; assay type: functional; conditions: ATCC 34449, 24 h; method in brief: as §1
Candida albicans [13] = assay: Antifungal activity against Candida albicans ATCC 2091 assessed as growth inhibition zone at 50 ug after 24 hrs by Kirby-Bauer agar diffusion assay; assay type: functional; conditions: ATCC 2091, 24 h, read-out: IZ; method in brief: as §2
Candida tropicalis [14] = assay: Antifungal activity against Candida tropicalis clinical isolate after 24 hrs by NCCLS M27-A2 method; assay type: functional; method in brief: as §1
Kluyveromyces marxianus [15] = assay: Antifungal activity against Candida kefyr ATCC 20409 after 24 hrs by NCCLS M27-A2 method; assay type: functional; conditions: ATCC 20409, 24 h; method in brief: as §1
Candida tropicalis [16] = assay: Antifungal activity against Candida tropicalis clinical isolate assessed as growth inhibition zone at 50 ug after 24 hrs by Kirby-Bauer agar diffusion assay; assay type: functional; conditions: read-out: IZ; method in brief: as §2
Pichia kudriavzevii = assay: Antifungal activity against Candida krusei ATCC 14243 assessed as growth inhibition zone at 50 ug after 24hrs by Kirby-Bauer agar diffusion assay; assay type: functional; conditions: ATCC 14243, 24 h, read-out: IZ; method in brief: as §2
Aspergillus niger = assay: Antifungal activity against Aspergillus niger in potato dextrose agar by agar dilution method; assay type: functional; method in brief: as §3
Clavispora lusitaniae [17] = assay: Antifungal activity against Candida lusitaniae ATCC 34449 after 48 hrs by NCCLS M27-A2 method; assay type: functional; conditions: ATCC 34449, 48 h; method in brief: as §1
Nakaseomyces glabratus [18] = assay: Antifungal activity against Candida glabrata ATCC 15126 assessed as growth inhibition zone at 50 ug after 24 hrs by Kirby-Bauer agar diffusion assay; assay type: functional; conditions: ATCC 15126, 24 h, read-out: IZ; method in brief: as §2
Candida albicans [19] = assay: Antifungal activity against Candida albicans ATCC 2091 assessed as degradation of intracellular membrane at <5 ug/ml after 4 hrs by transmission electron microscopy; assay type: functional, organism-based
Candida albicans [20] = assay: Antifungal activity against Candida albicans ATCC 2091 after 48 hrs by NCCLS M27-A2 method; assay type: functional; conditions: ATCC 2091, 48 h; method in brief: as §1
Nakaseomyces glabratus [21] = assay: Antifungal activity against Candida glabrata ATCC 15126 after 24 hrs by NCCLS M27-A2 method; assay type: functional; conditions: ATCC 15126, 24 h; method in brief: as §1
Cyberlindnera jadinii [22] = assay: Antifungal activity against Candida utilis ATCC 29950 assessed as growth inhibition zone at 50 ug after 24 by Kirby-Bauer agar diffusion assay; assay type: functional; conditions: Williopsis jadinii, read-out: IZ; method in brief: as §2
Candida albicans [23] = assay: Antifungal activity against Candida albicans ATCC 2091 by […]; assay type: functional
Method in brief: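 Tube broth dilution in yeast nitrogen broth. Lactam was added from a 1 mg/mL DMSO stock and serially diluted down to 0.125 ug/mL in broth. Each tube was inoculated with 1 uL of a 10^6 CFU/mL fungal suspension in sterile NaCl and incubated 24 or 48 h at 26°C or 37°C, depending on strain. Growth was read by optical density. MIC is the lowest concentration inhibiting all growth, averaged over triplicates.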

Compound: CO[C@H]1C(=O)N(SC)[C@H]1c1ccccc1Cl
- MIC (Candida parapsilosis [1]): < 5 µg/mL
- MIC (Candida parapsilosis [2]): < 5 µg/mL
- MIC (Candida albicans [3]): < 5 µg/mL
- zone of inhibition at 50 µg/disc (Kluyveromyces marxianus [4]): 17 mm
- MIC (Nakaseomyces glabratus [5]): 10 µg/mL (≈ 38.8 µM)
- MIC (Cyberlindnera jadinii [6]): 15 µg/mL (≈ 58.2 µM)
- MIC (Kluyveromyces marxianus [7]): 35 µg/mL (≈ 136 µM)
- MIC (Cyberlindnera jadinii [8]): 10 µg/mL (≈ 38.8 µM)
- MIC (Saccharomyces cerevisiae): 32 µg/mL (≈ 124 µM)
- zone of inhibition at 50 µg/disc (Clavispora lusitaniae [9]): 20 mm
- MIC (Candida tropicalis [10]): 30 µg/mL (≈ 116 µM)
- zone of inhibition at 50 µg/disc (Candida parapsilosis [11]): 33 mm
- MIC (Clavispora lusitaniae [12]): 10 µg/mL (≈ 38.8 µM)
- zone of inhibition at 50 µg/disc (Candida albicans [13]): 23 mm
- MIC (Candida tropicalis [14]): 10 µg/mL (≈ 38.8 µM)
- MIC (Kluyveromyces marxianus [15]): 10 µg/mL (≈ 38.8 µM)
- zone of inhibition at 50 µg/disc (Candida tropicalis [16]): 21 mm
- zone of inhibition at 50 µg/disc (Pichia kudriavzevii): 0 mm
- MIC (Aspergillus niger): 16 µg/mL (≈ 62.1 µM)
- MIC (Clavispora lusitaniae [17]): 15 µg/mL (≈ 58.2 µM)
- zone of inhibition at 50 µg/disc (Nakaseomyces glabratus [18]): 25 mm
- Activity (Candida albicans [19]): Active
- MIC (Candida albicans [20]): < 5 µg/mL
- MIC (Nakaseomyces glabratus [21]): 10 µg/mL (≈ 38.8 µM)
- zone of inhibition at 50 µg/disc (Cyberlindnera jadinii [22]): 22 mm

Compound: Clc1ccccc1C(c1ccccc1)(c1ccccc1)n1ccnc1 [CLOTRIMAZOLE]
- MIC (Candida albicans [23]): 2 µg/mL (≈ 5.8 µM)
